Measurements reported in publication PMC9558494 (Angewandte Chemie (International Ed. in English), 2022).

How the values were obtained:
ERAP2 = ERAP2 (Homo sapiens, UniProt Q6P179); test: ERAP2 activity assay using R-AMC substrate; assay type: biochemical
LogD octanol/PBS pH 7.4 = assay type: physicochemical
[1] = Pharmacokinetics in mouse; assay type: in vivo, mice
Summary of the method: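 Female mice received a single i.p. dose of 50 mg/kg. Derived parameters were elimination-phase half-life (T1/2 β, min), Cmax (μM), Tmax (min) and AUC extrapolated to infinity (AUC0‑∞, min μM).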

[2] = system: SIINFEKL OVA-derived antigen presentation in HEK cells; test: Antigen presentation assay; assay type: cell-based; conditions: HEK cells where LSIINFEKL is endogenously produced, 24 h
Microsomal stability = assay type: in vitro ADME, human; conditions: for half-life at 1 µM: both, human, liver microsomes, pH 7.4; for HLM Cl: human liver microsomes
Stability in plasma = assay type: in vitro ADME; conditions: both, human
[3] = female, CD-1, mouse, plasma, ip, 50 mg/kg

ERAP2, sequence (Q6P179 whole entry): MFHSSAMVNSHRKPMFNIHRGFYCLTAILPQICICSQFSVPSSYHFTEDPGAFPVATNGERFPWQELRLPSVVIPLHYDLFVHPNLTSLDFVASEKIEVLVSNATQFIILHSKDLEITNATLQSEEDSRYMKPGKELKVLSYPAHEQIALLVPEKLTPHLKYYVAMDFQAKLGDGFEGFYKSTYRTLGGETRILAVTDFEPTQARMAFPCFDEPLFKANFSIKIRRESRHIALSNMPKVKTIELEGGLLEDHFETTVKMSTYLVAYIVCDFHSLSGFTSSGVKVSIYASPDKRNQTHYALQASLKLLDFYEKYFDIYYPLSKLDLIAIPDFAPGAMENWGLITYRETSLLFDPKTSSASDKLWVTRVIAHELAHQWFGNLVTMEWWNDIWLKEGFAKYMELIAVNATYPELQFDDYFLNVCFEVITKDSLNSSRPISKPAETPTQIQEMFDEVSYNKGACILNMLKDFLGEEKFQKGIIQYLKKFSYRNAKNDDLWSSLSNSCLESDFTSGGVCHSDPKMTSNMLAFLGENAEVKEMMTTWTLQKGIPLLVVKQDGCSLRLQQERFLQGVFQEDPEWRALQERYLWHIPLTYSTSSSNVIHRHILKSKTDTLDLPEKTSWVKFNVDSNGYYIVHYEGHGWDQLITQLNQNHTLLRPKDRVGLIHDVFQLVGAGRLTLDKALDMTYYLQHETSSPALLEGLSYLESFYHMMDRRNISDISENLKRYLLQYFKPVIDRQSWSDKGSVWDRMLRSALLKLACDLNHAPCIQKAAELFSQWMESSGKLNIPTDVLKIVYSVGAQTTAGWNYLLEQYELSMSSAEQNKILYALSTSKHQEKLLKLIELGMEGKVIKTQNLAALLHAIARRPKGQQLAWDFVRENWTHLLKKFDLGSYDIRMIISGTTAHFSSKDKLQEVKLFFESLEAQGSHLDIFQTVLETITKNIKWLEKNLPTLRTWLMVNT

## O=C(C[C@@H](Cc1c[nH]c2ccccc12)n1cc(CNS(=O)(=O)c2ccc(-c3ccccc3)s2)nn1)NO [2 b]
ERAP2
  IC50: 12000 nM

## O=C(C[C@@H](Cc1ccc2ccccc2c1)n1cc(CNS(=O)(=O)c2ccc(-c3ccccc3)s2)nn1)NO [2 c]
ERAP2
  IC50: 2290 nM

## O=C(NO)[C@H](Cc1ccc(O)cc1)n1cc(CNS(=O)(=O)c2ccc(-c3ccccc3)s2)nn1 [4 a]
ERAP2
  IC50: 760 nM

## O=C(NO)[C@@H](Cc1c[nH]c2ccccc12)n1cc(CNS(=O)(=O)c2ccc(-c3ccccc3)s2)nn1 [4 b]
ERAP2; read-out: %inh at 100 μM
  inhibition at 100 µM: 43%
ERAP2; replacement of the phenol group by an indole
  ERAP2 activity in words: complete loss of activity

## COc1ccc(C[C@@H](C(=O)NO)n2cc(CNS(=O)(=O)c3ccc(-c4ccccc4)s3)nn2)cc1 [4 d]
LogD octanol/PBS pH 7.4
  logD at 2 h: 2.99
[1]; [3]
  AUC: 12.9 µM·h
  Cmax: 18 µM
[1]; mice, 50 mg kg^−1, i. p.
  tolerability of the dose: tolerated
[2]
  effect on SIINFEKL antigen presentation: dose‐dependent effect
Microsomal stability
  half-life at 1 µM: > 0.667 h
  HLM Cl: 50 µL/min/g
Stability in plasma
  half-life at 10 µM: > 6 h

## COc1ccc(C[C@@H](C(=O)NO)n2cc(CNS(=O)(=O)c3ccc(-c4ccccn4)s3)nn2)cc1 [4 e]
LogD octanol/PBS pH 7.4
  logD at 2 h: 1.81
Microsomal stability
  half-life at 1 µM: > 0.667 h
  HLM Cl: 21 µL/min/g
Stability in plasma
  half-life at 10 µM: > 6 h

## O=C(NO)[C@H](Cc1ccc(Oc2ccccc2)cc1)n1cc(CNS(=O)(=O)c2ccc(-c3ccccn3)s2)nn1 [4 f]
LogD octanol/PBS pH 7.4
  logD at 2 h: 4.11
[2]
  effect on SIINFEKL antigen presentation: dose‐dependent effect
Stability in plasma
  half-life at 10 µM: > 6 h
